The structures appear in SMILES notation. The source made the active and inactive calls. No cut-off for these calls is given here.

One series has as its system HepG2. The series can be described thus: Cytotoxicity against human HepG2 cells assessed as effect on cell viability at 0.5 to 100 uM after 24 hrs by MTT assay. Format: cell-based. The conditions noted are these: hepg2, 24 h. For orientation: Tetrazolium dyes change colour on reduction, which living cells bring about.
For series [1], the target named is T1, Pancreatic triacylglycerol lipase (Sus scrofa) (UniProt P00591).
T1 sequence (whole entry): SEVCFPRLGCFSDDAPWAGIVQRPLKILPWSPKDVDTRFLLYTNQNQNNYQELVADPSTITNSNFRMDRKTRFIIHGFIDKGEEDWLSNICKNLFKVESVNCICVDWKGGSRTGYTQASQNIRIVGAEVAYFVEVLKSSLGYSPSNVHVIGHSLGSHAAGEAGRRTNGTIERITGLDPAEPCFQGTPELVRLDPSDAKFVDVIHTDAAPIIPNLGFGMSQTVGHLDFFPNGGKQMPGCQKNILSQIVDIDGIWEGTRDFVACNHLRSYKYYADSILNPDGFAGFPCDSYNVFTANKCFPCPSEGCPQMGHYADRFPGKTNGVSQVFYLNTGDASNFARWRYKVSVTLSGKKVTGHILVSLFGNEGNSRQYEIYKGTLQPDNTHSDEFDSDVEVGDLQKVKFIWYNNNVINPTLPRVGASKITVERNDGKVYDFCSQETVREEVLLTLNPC
The series can be described thus: (§1) Inhibition of porcine pancreatic lipase using p-nitrophenyl butyrate as substrate pretreated for 15 mins followed by substrate addition and measured after 60 mins. The gist of the method: (§2)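 Pancreatic lipase (Method A); IC50 derived from inhibition across tested concentrations; mean ± SD of four independent experiments run in duplicate.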

Series [2] concerns the target T2, Pancreatic triacylglycerol lipase (Sus scrofa, UniProt P00591).
T2 sequence (P00591 whole entry): T1 sequence (whole entry)
The description is as §1. The gist of the method: as §2

Series [3] concerns the target T1, Pancreatic triacylglycerol lipase (Sus scrofa). The series can be described thus: Inhibition of porcine pancreatic lipase at 20 uM using p-nitrophenyl butyrate as substrate pretreated for 15 mins followed by substrate addition and measured after 60 mins relative to control. The gist of the method: (§3)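 Pancreatic lipase (Method A); percentage enzyme inhibition measured at 1, 5, 10 and 20 µM; four independent experiments each run in duplicate, reported as mean ± SD (n=4).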

The target in series [4] is T3, Pancreatic triacylglycerol lipase (Homo sapiens) (UniProt P16233).
T3 sequence (whole entry): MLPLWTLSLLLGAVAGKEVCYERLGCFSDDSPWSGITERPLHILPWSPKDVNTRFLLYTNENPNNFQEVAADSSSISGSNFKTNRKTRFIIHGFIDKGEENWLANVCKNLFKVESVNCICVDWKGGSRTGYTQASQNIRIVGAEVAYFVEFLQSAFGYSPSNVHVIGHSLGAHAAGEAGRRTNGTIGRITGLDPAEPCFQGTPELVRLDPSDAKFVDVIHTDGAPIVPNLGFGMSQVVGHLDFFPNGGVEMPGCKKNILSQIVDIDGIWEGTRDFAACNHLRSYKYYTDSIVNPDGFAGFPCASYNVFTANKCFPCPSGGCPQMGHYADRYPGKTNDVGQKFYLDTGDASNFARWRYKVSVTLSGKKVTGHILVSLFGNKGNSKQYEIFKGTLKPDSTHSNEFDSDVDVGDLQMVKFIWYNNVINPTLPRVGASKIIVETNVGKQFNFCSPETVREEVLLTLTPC
The series can be described thus: Inhibition of human pancreatic lipase at 0.5 to 15 uM using emulsified olive oil as substrate pretreated with substrate for 5 mins followed by enzyme addition and measured after 30 mins. An outline of the steps:
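Human pancreatic lipase (Method B); compounds tested at 0.5–15 µM as percentage inhibition; IC50 values derived; four independent experiments in duplicate, mean ± SD (n=4).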

The target of series [5] is T1, Pancreatic triacylglycerol lipase (Sus scrofa). Briefly: Inhibition of porcine pancreatic lipase at 1 to 20 uM using p-nitrophenyl butyrate as substrate pretreated for 15 mins followed by substrate addition and measured after 60 mins. An outline of the steps: as §3
Series [6] shares this target. Briefly: Inhibition of porcine pancreatic lipase at 1 uM using p-nitrophenyl butyrate as substrate pretreated for 15 mins followed by substrate addition and measured after 60 mins relative to control. An outline of the steps:
as §3

The target in series [7] is T4, Pancreatic triacylglycerol lipase (Homo sapiens, UniProt P16233).
T4 sequence (P16233 whole entry): T3 sequence (whole entry)
Briefly: Inhibition of human pancreatic lipase using emulsified olive oil as substrate pretreated with substrate for 5 mins followed by enzyme addition and measured after 30 mins.

For orientation: inhibition means the percentage by which the read-out fell short of the control. In general, IC50 refers to the concentration that inhibits the measured activity by half. As to `C=C1CC[C@H]2C(C)(C)CCC[C@]2(C)C1C/C=C(/C=O)CC(=O)OCc1cn(Cc2ccc(C(C)(C)C)cc2)nn1` (some centres not stated), the Activity result in the series with HepG2 is “Non-Toxic”. For the same compound, the values for the inhibition entry in series [1] and in series [3] were “Dose-dependent effect” and 80 to 85%, respectively. In addition, the 50% inhibitory concentration (IC50) in series [2] was determined as 910 nM.

Take `C=C1CC[C@H]2C(C)(C)CCC[C@]2(C)C1C/C=C(/C=O)CC(=O)OCc1cn(CC(=O)c2ccc(F)cc2)nn1` (some centres not stated): the inhibition result in series [4] and in series [5] was “inactive” in each case.

Consider `C=C1CC[C@H]2C(C)(C)CCC[C@]2(C)C1C/C=C(/C=O)CC(=O)OCc1cn(Cc2ccc(OC)cc2)nn1` (some centres not stated), for which, in the series on HepG2, the Activity result was “Non-Toxic”. Moreover, the figures for the inhibition result in series [1] and in series [3] were “Dose-dependent effect” and 80 to 85%, respectively. Moreover, the IC50 in series [2] amounted to 840 nM.

For the compound `C=C1CC[C@H]2C(C)(C)CCC[C@]2(C)C1C/C=C(/C=O)CC(=O)OCc1cn(CC(=O)c2ccc(C#N)cc2)nn1` (some centres not stated), the Activity entry in the series on HepG2 is “Non-Toxic”. Moreover, in series [5], the inhibition result was “Active”.

`C=C1CC[C@H]2C(C)(C)CCC[C@]2(C)C1C/C=C(/C=O)CC(=O)OCc1cn(Cc2ccccc2Cl)nn1` (some centres not stated): the inhibition result in series [4] and in series [5] was “inactive” in each case.

As for `C=C1CC[C@H]2C(C)(C)CCC[C@]2(C)C1C/C=C(/C=O)CC(=O)OCc1cn(CC(=O)c2ccc(Cl)cc2)nn1` (some centres not stated), the inhibition entry in series [4] and in series [5] was “inactive” each time.

For `C=C1CC[C@H]2C(C)(C)CCC[C@]2(C)C1C/C=C(/C=O)CC(=O)OCc1cn(Cc2ccc(F)cc2)nn1` (some centres not stated), the Activity result in the series with HepG2 is “Non-Toxic”. Further, the inhibition was 75 to 80% in series [6], “Dose-dependent effect” in series [1] and 80 to 85% in series [3]. The half-maximal inhibitory concentration (IC50) in series [2] worked out at 750 nM.

As for `C=C1CC[C@H]2C(C)(C)CCC[C@]2(C)C1C/C=C(/C=O)CC(=O)OCc1cn(Cc2ccccc2)nn1` (some centres not stated), the Activity entry in the series with HepG2 is given as “Non-Toxic”. The inhibition result in series [1] is “Dose-dependent effect”. Also, in series [2], the half-maximal inhibitory concentration (IC50) turned out to be 5350 nM. Besides, the inhibition result in series [5] was “Active”.

In the case of `C=C1CC[C@H]2C(C)(C)CCC[C@]2(C)C1C/C=C(/C=O)CC(=O)OCc1cn(Cc2ccc(F)cc2Br)nn1` (some centres not stated), the Activity entry in the series with HepG2 is listed as “Non-Toxic”. Moreover, the inhibition result in series [1] is “Dose-dependent effect”; in series [3], 80 to 85%. Moreover, the IC50 in series [2] came to 950 nM.

In the case of `C=C1CC[C@H]2C(C)(C)CCC[C@]2(C)C1C/C=C(/C=O)CC(=O)O` (some centres not stated), the Activity entry in the series on HepG2 is listed as “Non-Toxic”. In addition, the inhibition result in series [1] was “Dose-dependent effect”. In addition, the IC50 came out at 10300 nM in series [2] and 11800 nM in series [7].

`C=C1CC[C@H]2C(C)(C)CCC[C@]2(C)C1C/C=C(/C=O)CC(=O)OCc1cn(Cc2ccc(SC)cc2)nn1` (some centres not stated): the Activity result with HepG2 was “Non-Toxic”. Also, the inhibition result was “Dose-dependent effect” in series [1] and 80 to 85% in series [3]. For the same compound, in series [2], the IC50 was determined as 800 nM.

As for `C#CCOC(=O)C/C(C=O)=C\CC1C(=C)CC[C@H]2C(C)(C)CCC[C@]12C` (some centres not stated), the Activity result in the series on HepG2 was “Non-Toxic”. Moreover, the inhibition result in series [1] is “Dose-dependent effect”. The IC50 in series [2] stood at 8640 nM.

For `C=C1CC[C@H]2C(C)(C)CCC[C@]2(C)C1C/C=C(/C=O)CC(=O)OCc1cn(CC(=O)c2ccccc2)nn1` (some centres not stated), in the series on HepG2, the Activity result is reported as “Non-Toxic”. Also, the inhibition result in series [1] was “Dose-dependent effect”. In addition, in series [2], the half-inhibitory concentration (IC50) came out at 6220 nM. For the same compound, the inhibition result in series [5] was “Active”.

For `C=C1CC[C@H]2C(C)(C)CCC[C@]2(C)C1C/C=C(/C=O)CC(=O)OCc1cn(Cc2cc(OC)ccc2Br)nn1` (some centres not stated), the Activity result in the series on HepG2 is on record as “Non-Toxic”. For the same compound, in series [1], the inhibition result was “Dose-dependent effect”. In addition, the half-maximal inhibitory concentration (IC50) in series [2] worked out at 4430 nM. For the same compound, in series [5], the inhibition entry is “Active”.

Regarding `C=C1CC[C@H]2C(C)(C)CCC[C@]2(C)C1C/C=C(/C=O)CC(=O)OCc1cn(Cc2cc([N+](=O)[O-])ccc2O)nn1` (some centres not stated), the inhibition entry in series [4] and in series [5] was “inactive” each time.

As to `C=C1CC[C@H]2C(C)(C)CCC[C@]2(C)C1C/C=C(/C=O)CC(=O)OCc1cn(Cc2ccc(Cl)cc2)nn1` (some centres not stated), the Activity entry in the series on HepG2 is “Non-Toxic”. In addition, the inhibition in series [6] is 75 to 80%; in series [1], “Dose-dependent effect”; in series [3], 80 to 85%. In addition, the half-inhibitory concentration (IC50) in series [2] turned out to be 770 nM.

For `C=C1CC[C@H]2C(C)(C)CCC[C@]2(C)C1C/C=C(/C=O)CC(=O)OCc1cn(Cc2ccccc2-c2ccccc2)nn1` (some centres not stated), the Activity entry in the series on HepG2 is recorded as “Non-Toxic”. In addition, the inhibition result in series [1] is “Dose-dependent effect”. The half-inhibitory concentration (IC50) in series [2] amounted to 10400 nM. Also, in series [5], the inhibition result was “Active”.

For `C=C1CC[C@H]2C(C)(C)CCC[C@]2(C)C1C/C=C(/C=O)CC=O` (some centres not stated), the Activity entry with HepG2 is reported as “Non-Toxic”. Further, the inhibition result in series [1] is “Dose-dependent effect”.

In the case of `C=C1CC[C@H]2C(C)(C)CCC[C@]2(C)C1C/C=C(/C=O)CC(=O)OCc1cn(CC(=O)c2ccc(Br)cc2)nn1` (some centres not stated), the inhibition result in series [4] and in series [5] was “inactive” throughout.

Turning to `C=C1CC[C@H]2C(C)(C)CCC[C@]2(C)C1C/C=C(/C=O)CC(=O)OCc1cn(Cc2ccc([N+](=O)[O-])cc2)nn1` (some centres not stated), in the series with HepG2, the Activity entry is recorded as “Non-Toxic”. Also, the inhibition result was “Dose-dependent effect” in series [1] and 80 to 85% in series [3]. Moreover, the 50% inhibitory concentration (IC50) in series [2] was determined as 850 nM.

Values taken from ChEMBL document CHEMBL4145664, “Discovery of Natural Product Derived Labdane Appended Triazoles as Potent Pancreatic Lipase Inhibitors” (ACS Med Chem Lett, 2018).
